Measurements published in ChEMBL document CHEMBL2311431, “Synthesis and biological evaluation of some 5-arylidene-2-(1,3-thiazol-2-ylimino)-1,3-thiazolidin-4-ones as dual anti-inflammatory/antimicrobial agents” (Bioorg Med Chem, 2013).
In brackets after ≈: the same amount, converted by molar mass.

Tested on: Mus musculus
Assay: Acute toxicity in AKR mouse up to 0.5 mmol/kg, ip
Format: organism-based
Settings: in vivo

SMILES	Activity
Cc1ccc(/C=C2\S/C(=N/c3nccs3)NC2=O)cc1	Non-toxic

Tested on: Aspergillus niger
Assay: Antifungal activity against Aspergillus niger ATCC 6275 after 72 hrs by serial dilution technique
Format: functional
Settings: ATCC 6275, 72 h
In short: (§1)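 Serial dilution in malt broth; compounds from 1 mg/ml stocks in 5% DMSO; 72 h at 28 °C. MIC is the lowest concentration with no visible growth under a binocular microscope. Run in duplicate, repeated three times.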

SMILES	MIC
Cc1ccc(/C=C2\S/C(=N/c3nccs3)NC2=O)cc1	49.4 µM (≈ 14.9 µg/mL)

Tested on: Aspergillus fumigatus
Assay: Fungicidal activity against Aspergillus fumigatus after 72 hrs by serial subcultivation method
Format: functional
Settings: not given

SMILES	MFC
Cc1ccc(/C=C2\S/C(=N/c3nccs3)NC2=O)cc1	66 µM (≈ 19.9 µg/mL)

Tested on: Listeria monocytogenes
Assay: Antibacterial activity against Listeria monocytogenes NCTC 7973 after 24 hr by microdilution test
Format: functional
Settings: NCTC 7973, 24 h
In short: (§2)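 Broth microdilution in LB medium, about 1.0×10^4 cfu per well; compounds from 1 mg/ml stocks in 5% DMSO. Incubated 24 h. MIC is the lowest concentration with no visible growth under a binocular microscope. Run in duplicate, repeated three times.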

SMILES	MIC
Cc1ccc(/C=C2\S/C(=N/c3nccs3)NC2=O)cc1	66 µM (≈ 19.9 µg/mL)

Tested on: Aspergillus niger
Assay: Fungicidal activity against Aspergillus niger ATCC 6275 after 72 hrs by serial subcultivation method
Format: functional
Settings: ATCC 6275, 72 h

SMILES	MFC
Cc1ccc(/C=C2\S/C(=N/c3nccs3)NC2=O)cc1	66 µM (≈ 19.9 µg/mL)

Biological target: T1, Prostaglandin G/H synthase 1 (Ovis aries) (UniProt P05979)
T1 sequence (whole entry): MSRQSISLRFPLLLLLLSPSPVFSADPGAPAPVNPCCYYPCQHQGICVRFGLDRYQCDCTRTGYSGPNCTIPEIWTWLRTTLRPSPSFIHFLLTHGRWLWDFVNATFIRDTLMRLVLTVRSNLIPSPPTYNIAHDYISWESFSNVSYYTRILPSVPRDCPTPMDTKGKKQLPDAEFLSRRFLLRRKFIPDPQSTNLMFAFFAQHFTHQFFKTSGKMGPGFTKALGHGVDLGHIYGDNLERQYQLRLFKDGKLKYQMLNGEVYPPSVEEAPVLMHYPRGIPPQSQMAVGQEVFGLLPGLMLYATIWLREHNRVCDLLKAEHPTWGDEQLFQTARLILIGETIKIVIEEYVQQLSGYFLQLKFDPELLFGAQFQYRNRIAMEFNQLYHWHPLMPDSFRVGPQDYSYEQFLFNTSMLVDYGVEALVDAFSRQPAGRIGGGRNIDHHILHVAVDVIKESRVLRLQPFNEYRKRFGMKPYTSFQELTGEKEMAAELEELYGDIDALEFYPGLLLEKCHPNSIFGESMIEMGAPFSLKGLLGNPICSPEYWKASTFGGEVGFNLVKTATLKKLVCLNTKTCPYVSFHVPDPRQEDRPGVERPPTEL
Assay: (§3) Inhibition of ovine COX1 assessed as inhibition of PGF2a production by enzyme immunoassay
Set-up: concentration or dose not given beside the values
Settings: concentration not given here
In short: (§4)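 Ovine COX-1 from a commercial screening kit, tested with 0.1 µM arachidonic acid, which is below the saturating level. COX-derived PGH2 is reduced by SnCl2 to PGF2a, quantified by enzyme immunoassay with a broad prostaglandin antibody. At least triplicate.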

SMILES	inhibition
Cc1ccc(/C=C2\S/C(=N/c3nccs3)NC2=O)cc1	99%

Biological target: T2, Prostaglandin G/H synthase 1 (Ovis aries, UniProt P05979)
T2 sequence (P05979 whole entry): T1 sequence (whole entry)
Assay: as §3
Settings: not given
In short: as §4

SMILES	IC50
Cc1ccc(/C=C2\S/C(=N/c3nccs3)NC2=O)cc1	51 µM

Tested on: Aspergillus flavus
Assay: Antifungal activity against Aspergillus flavus ATCC 9643 after 72 hrs by serial dilution technique
Format: functional
Settings: ATCC 9643, 72 h
In short: as §1

SMILES	MIC
Cc1ccc(/C=C2\S/C(=N/c3nccs3)NC2=O)cc1	49.4 µM (≈ 14.9 µg/mL)

Tested on: Trichoderma viride
Assay: Fungicidal activity against Trichoderma viride IAM 5061 after 72 hrs by serial subcultivation method
Format: functional
Settings: IAM 5061, 72 h

SMILES	MFC
Cc1ccc(/C=C2\S/C(=N/c3nccs3)NC2=O)cc1	49.4 µM (≈ 14.9 µg/mL)

Tested on: Pseudomonas aeruginosa
Assay: Bactericidal activity against Pseudomonas aeruginosa ATCC 27853 after 72 hrs by serial subcultivation method
Format: functional
Settings: ATCC 27853, 72 h

SMILES	MBC
Cc1ccc(/C=C2\S/C(=N/c3nccs3)NC2=O)cc1	24.7 µM (≈ 7.44 µg/mL)

Tested on: Bacillus cereus
Assay: Bactericidal activity against Bacillus cereus clinical isolate after 72 hrs by serial subcultivation method
Format: functional
Settings: not given

SMILES	MBC
Cc1ccc(/C=C2\S/C(=N/c3nccs3)NC2=O)cc1	33 µM (≈ 9.95 µg/mL)

Tested on: Talaromyces funiculosus
Assay: Fungicidal activity against Penicillium funiculosum ATCC 36839 after 72 hrs by serial subcultivation method
Format: functional
Settings: ATCC 36839, 72 h

SMILES	MFC
Cc1ccc(/C=C2\S/C(=N/c3nccs3)NC2=O)cc1	66 µM (≈ 19.9 µg/mL)

Tested on: Talaromyces funiculosus
Assay: Antifungal activity against Penicillium funiculosum ATCC 36839 after 72 hrs by serial dilution technique
Format: functional
Settings: ATCC 36839, 72 h
In short: as §1

SMILES	MIC
Cc1ccc(/C=C2\S/C(=N/c3nccs3)NC2=O)cc1	49.4 µM (≈ 14.9 µg/mL)

Tested on: Trichoderma viride
Assay: Antifungal activity against Trichoderma viride IAM 5061 after 72 hrs by serial dilution technique
Format: functional
Settings: IAM 5061, 72 h
In short: as §1

SMILES	MIC
Cc1ccc(/C=C2\S/C(=N/c3nccs3)NC2=O)cc1	33 µM (≈ 9.95 µg/mL)

Tested on: Aspergillus fumigatus
Assay: Antifungal activity against Aspergillus fumigatus after 72 hrs by serial dilution technique
Format: functional
Settings: not given
In short: as §1

SMILES	MIC
Cc1ccc(/C=C2\S/C(=N/c3nccs3)NC2=O)cc1	49.4 µM (≈ 14.9 µg/mL)

Tested on: Glycine max
Assay: (§5) Inhibition of soybean lipoxygenase assessed as inhibition of sodium linolate conversion to 13-hydroperoxylinoleic acid after 4 mins by spectrophotometry
Settings: not given

SMILES	inhibition
Cc1ccc(/C=C2\S/C(=N/c3nccs3)NC2=O)cc1	67%

Biological target: not listed separately
Assay: as §5
Set-up: species or system Glycine max
Settings: read-out: IC50

SMILES	IC50
Cc1ccc(/C=C2\S/C(=N/c3nccs3)NC2=O)cc1	92 µM

Tested on: Bacillus cereus
Assay: Antibacterial activity against Bacillus cereus clinical isolate after 24 hr by microdilution test
Format: functional
Settings: not given
In short: as §2

SMILES	MIC
Cc1ccc(/C=C2\S/C(=N/c3nccs3)NC2=O)cc1	16.5 µM (≈ 4.97 µg/mL)

Tested on: Penicillium ochrochloron
Assay: Antifungal activity against Penicillium ochrochloron ATCC 9112 after 72 hrs by serial dilution technique
Format: functional
Settings: ATCC 9112, 72 h
In short: as §1

SMILES	MIC
Cc1ccc(/C=C2\S/C(=N/c3nccs3)NC2=O)cc1	33 µM (≈ 9.95 µg/mL)

Tested on: Micrococcus flavus
Assay: Bactericidal activity against Micrococcus flavus ATCC 10240 after 72 hrs by serial subcultivation method
Format: functional
Settings: ATCC 10240, 72 h

SMILES	MBC
Cc1ccc(/C=C2\S/C(=N/c3nccs3)NC2=O)cc1	98.9 µM (≈ 29.8 µg/mL)

Tested on: Staphylococcus aureus
Assay: Antibacterial activity against Staphylococcus aureus ATCC 6538 after 24 hr by microdilution test
Format: functional
Settings: ATCC 6538, 24 h
In short: as §2

SMILES	MIC
Cc1ccc(/C=C2\S/C(=N/c3nccs3)NC2=O)cc1	24.7 µM (≈ 7.44 µg/mL)

Tested on: Pseudomonas aeruginosa
Assay: Antibacterial activity against Pseudomonas aeruginosa ATCC 27853 after 24 hr by microdilution test
Format: functional
Settings: ATCC 27853, 24 h
In short: as §2

SMILES	MIC
Cc1ccc(/C=C2\S/C(=N/c3nccs3)NC2=O)cc1	16.5 µM (≈ 4.97 µg/mL)

Tested on: Penicillium ochrochloron
Assay: Fungicidal activity against Penicillium ochrochloron ATCC 9112 after 72 hrs by serial subcultivation method
Format: functional
Settings: ATCC 9112, 72 h

SMILES	MFC
Cc1ccc(/C=C2\S/C(=N/c3nccs3)NC2=O)cc1	66 µM (≈ 19.9 µg/mL)

Tested on: Micrococcus flavus
Assay: Antibacterial activity against Micrococcus flavus ATCC 10240 after 24 hr by microdilution test
Format: functional
Settings: ATCC 10240, 24 h
In short: as §2

SMILES	MIC
Cc1ccc(/C=C2\S/C(=N/c3nccs3)NC2=O)cc1	66 µM (≈ 19.9 µg/mL)

Tested on: Escherichia coli
Assay: Antibacterial activity against Escherichia coli ATCC 35210 after 24 hr by microdilution test
Format: functional
Settings: ATCC 35210, 24 h
In short: as §2

SMILES	MIC
Cc1ccc(/C=C2\S/C(=N/c3nccs3)NC2=O)cc1	33 µM (≈ 9.95 µg/mL)

Tested on: Listeria monocytogenes
Assay: Bactericidal activity against Listeria monocytogenes NCTC 7973 after 72 hrs by serial subcultivation method
Format: functional
Settings: NCTC 7973, 72 h

SMILES	MBC
Cc1ccc(/C=C2\S/C(=N/c3nccs3)NC2=O)cc1	82.4 µM (≈ 24.8 µg/mL)

Tested on: Aspergillus flavus
Assay: Fungicidal activity against Aspergillus flavus ATCC 9643 after 72 hrs by serial subcultivation method
Format: functional
Settings: ATCC 9643, 72 h

SMILES	MFC
Cc1ccc(/C=C2\S/C(=N/c3nccs3)NC2=O)cc1	66 µM (≈ 19.9 µg/mL)

Tested on: Staphylococcus aureus
Assay: Bactericidal activity against Staphylococcus aureus ATCC 6538 after 72 hrs by serial subcultivation method
Format: functional
Settings: ATCC 6538, 72 h

SMILES	MBC
Cc1ccc(/C=C2\S/C(=N/c3nccs3)NC2=O)cc1	33 µM (≈ 9.95 µg/mL)

Tested on: Mus musculus
Assay: Antiinflammatory activity in AKR mouse assessed as inhibition of carrageenan-induced paw edema at 0.01 mmol/kg, ip measured after 3.5 hrs of carrageenan-challenge
Format: functional
Settings: not given
In short: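 AKR mice of both sexes (pregnant females excluded), 6-10 per group, fasted during the experiment. Edema induced by intradermal 0.05 mL of 2% carrageenin into the right hind paw. Compound given at 0.01 mmol/kg ip, suspended in water with Tween-80, at the same time as carrageenin.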

SMILES	inhibition in vivo at 10 µmol/kg
Cc1ccc(/C=C2\S/C(=N/c3nccs3)NC2=O)cc1	47%

Tested on: Escherichia coli
Assay: Bactericidal activity against Escherichia coli ATCC 35210 after 72 hrs by serial subcultivation method
Format: functional
Settings: ATCC 35210, 72 h

SMILES	MBC
Cc1ccc(/C=C2\S/C(=N/c3nccs3)NC2=O)cc1	66 µM (≈ 19.9 µg/mL)
